The values below come from ChEMBL document CHEMBL1134379, “Covalently induced activation of the delta opioid receptor by a fluorogenic affinity label, 7'-(phthalaldehydecarboxamido)naltrindole (PNTI)” (J Med Chem, 2001).

Experiment [1] deals with T1, Delta-type opioid receptor (Homo sapiens, UniProt P41143). In words: Irreversible binding to delta receptor after pretreatment with naloxone (1 uM) at 20 nM of the compound.
Experiment [2] has as its target T1, Delta-type opioid receptor. In words: Irreversible binding to delta receptor before pretreatment with naloxone (1 uM) at 1 uM.
The target in experiment [3] is T1, Delta-type opioid receptor. Kind of experiment: Irreversible binding to delta receptor before pretreatment with naloxone (1 uM) at 20 nM of the compound.
Experiment [4] deals with T1, Delta-type opioid receptor. In words: Binding affinity towards delta-opioid receptor from CHO cells. It is filed as cell-based, Cricetulus griseus.
In experiment [5] the target is Kappa-type opioid receptor (Homo sapiens, UniProt P41145). In words: Binding affinity towards opioid receptor kappa 1 from CHO cells. In kind it is cell-based, Cricetulus griseus.
Chain of Kappa-type opioid receptor (P41145 whole entry): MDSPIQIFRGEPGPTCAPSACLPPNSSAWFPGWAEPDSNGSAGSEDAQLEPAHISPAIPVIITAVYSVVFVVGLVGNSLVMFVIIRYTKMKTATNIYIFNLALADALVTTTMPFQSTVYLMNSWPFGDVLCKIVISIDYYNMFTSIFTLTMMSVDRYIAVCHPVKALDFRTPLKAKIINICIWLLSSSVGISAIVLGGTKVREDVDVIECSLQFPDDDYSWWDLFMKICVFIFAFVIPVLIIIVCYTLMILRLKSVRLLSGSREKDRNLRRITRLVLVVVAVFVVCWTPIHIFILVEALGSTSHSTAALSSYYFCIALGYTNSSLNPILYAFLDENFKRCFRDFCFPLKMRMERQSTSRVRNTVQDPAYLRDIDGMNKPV
For experiment [6], the target named is T1, Delta-type opioid receptor. In words: Irreversible binding to delta receptor after pretreatment with naloxone (1 uM) at 1 uM of the compound.
Experiment [7] deals with Mu-type opioid receptor (Homo sapiens, UniProt P35372). In words: Binding affinity towards mu-opioid receptor from CHO cells. In kind it is cell-based, Cricetulus griseus.
Chain of Mu-type opioid receptor (P35372 whole entry): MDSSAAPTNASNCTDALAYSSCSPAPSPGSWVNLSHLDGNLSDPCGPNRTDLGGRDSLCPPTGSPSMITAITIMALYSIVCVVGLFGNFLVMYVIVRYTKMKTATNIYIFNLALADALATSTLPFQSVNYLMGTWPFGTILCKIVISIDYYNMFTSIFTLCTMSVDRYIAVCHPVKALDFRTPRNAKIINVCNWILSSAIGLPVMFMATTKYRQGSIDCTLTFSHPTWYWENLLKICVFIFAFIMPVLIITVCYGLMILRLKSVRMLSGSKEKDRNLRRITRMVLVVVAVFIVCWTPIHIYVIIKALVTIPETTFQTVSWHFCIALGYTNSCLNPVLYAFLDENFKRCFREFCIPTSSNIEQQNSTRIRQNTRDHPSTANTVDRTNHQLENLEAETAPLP
For experiment [8], the species on record is Mus musculus. Kind of experiment: Agonist activity in mouse vas deferens (MVD) assay. In kind it is functional, organism-based. The essentials: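 Electrically stimulated mouse vas deferens preparation. The compound's inhibition of the twitch was measured and the IC50 was derived from the concentration–effect curve.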
For experiment [9], the system named is Mus musculus. In words: Antinociceptive activity by mouse tail-flick antinociceptive assay after icv administration in mouse. In kind it is functional.
The target of experiment [10] is T1, Delta-type opioid receptor. In words: Irreversible binding to delta receptor before pretreatment with naloxone (1 uM) at 1 uM of the compound.

T1 sequence (P41143 whole entry): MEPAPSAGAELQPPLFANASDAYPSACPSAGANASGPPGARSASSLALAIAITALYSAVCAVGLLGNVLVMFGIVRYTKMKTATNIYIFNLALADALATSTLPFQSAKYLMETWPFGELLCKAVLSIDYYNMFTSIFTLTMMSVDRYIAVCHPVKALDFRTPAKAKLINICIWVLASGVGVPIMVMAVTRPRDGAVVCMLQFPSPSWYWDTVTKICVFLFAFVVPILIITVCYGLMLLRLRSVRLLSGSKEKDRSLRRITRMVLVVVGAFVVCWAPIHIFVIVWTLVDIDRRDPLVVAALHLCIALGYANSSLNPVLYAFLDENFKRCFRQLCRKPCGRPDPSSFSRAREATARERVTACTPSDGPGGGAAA

The Ki is a measure of affinity in units of concentration, obtained from inhibition or displacement. High values mean weaker binding, low ones tighter binding. As a reminder, the IC50 is the concentration needed to halve the response being measured. Lower therefore signals greater potency. Regarding `O=Cc1ccc(C(=O)Nc2cccc3c4c([nH]c23)C2Oc3c(O)ccc5c3[C@@]23CCN(CC2CC2)[C@H](C5)[C@]3(O)C4)cc1C=O` (stereo partly drawn), the Binding in experiment [1] came to 28%; in [2] it was 3%; in [3] it was 30%; in [6], 10%. Besides, the inhibition constant (Ki) in [4] is 1.9 nM; in experiment [5], 20.1 nM; in experiment [7], 14.9 nM. This molecule also yielded a 50% inhibitory concentration (IC50) in experiment [8] of 0.12 nM. This molecule displayed an ED50 in experiment [9] of 2.06 nM.
In the case of `O=C(Nc1cccc2c3c([nH]c12)C1Oc2c(O)ccc4c2[C@@]12CCN(CC1CC1)[C@H](C4)[C@]2(O)C3)c1ccccc1` (stereo partly drawn), the Binding in [1] was determined as 70%; in [3] it was 42%; in [10], 7%; in experiment [6] it was 20%.
